Screens deposited in PubChem by several laboratories.
SKKanGAS inh – blocks kanamycin growth of S. pyogenes SKKanGAS strain | BacTiter-Glo, 6 h | inhibition, % at 7.5 µM | hit rate 1.3% among 300,000;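 active = mean replicate score, as percent of positive control median, at least 50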;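 also: strain carries kanamycin resistance gene driven by streptokinase promoter and grows in 40 µg/ml kanamycin; loss of luminescence reflects streptokinase promoter inhibition or plain growth inhibition; 0% = median of DMSO wells and 100% = positive control at its reference dose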
Beta apoptosis – beta cell apoptosis inhibition | hit rate 0.8% among 300,000 | INS-1E cytokine-induced death, ATP luminescence, 48 h; percent of positive-control rescue, neutral wells zero | AID 435005 | protection from apoptosis, % (test concentration not listed);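 active = Every replicate reaches about 75%, or at least half do and their mean reaches it too, limit read from the data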;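 also: 0% = cytokine-treated negative control wells and 100% = positive control rescue; higher means more ATP so stronger rescue from cytokine killing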
CSC inhib – blocks cancer stem cells | cancer stem cell-like cells viability, luminescence | inhibition, % at 7.5 µM | hit rate 1.1% among 300,000; in the data active = inhibition above about 75%; tested in HMLE shEcad cells
T cruzi inh – blocks replication of Trypanosoma cruzi; T. cruzi beta-gal in NIH3T3, luminescence, 90 h; inhibition, % (no concentration beside the values); hit rate 1.4% among 300,000;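 active = mean inhibition across valid replicates above about 55%, limit read from the data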;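 also: signal also drops with host cell toxicity which is not excluded here; 0% = plate median of DMSO wells and 100% = zero luminescence signal; higher percent means less beta-gal luminescence so fewer parasites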
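System – NIH/3T3 host cells with β-galactosidase reporter T. cruzi · Doses – single 50 nL compound addition per well in DMSO · Reagent – 5000 T. cruzi trypomastigotes/well · Medium – Low-serum DMEM with 2% FBS · Timing – ≥90 h infection period, 3 h prior cell attachment · Evaluation – parasite load inhibition, % · Technique – GalScreen luminescence, 60 min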
L major viab – Leishmania major promastigote growth inhibition; inhibition, % at 10 µM; Leishmania major promastigotes, resazurin fluorescence viability; hit rate 9% among 200,000; in the data active = inhibition above about 50%;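 also: promastigotes grown with compound for 44 hours at 28 °C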
Mdm2 MdmX PPI – inhibitors of human Mdm2/MdmX interaction | O15151+Q00987 | SaOS-2 split-luciferase Mdm2/MdmX complementation, luminescence | inhibition, % at 8 µM | hit rate 3% among 330,000;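 active = inhibition of at least 50% at 8 µM in the primary screen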
Target sequence (O15151 whole entry, looked up): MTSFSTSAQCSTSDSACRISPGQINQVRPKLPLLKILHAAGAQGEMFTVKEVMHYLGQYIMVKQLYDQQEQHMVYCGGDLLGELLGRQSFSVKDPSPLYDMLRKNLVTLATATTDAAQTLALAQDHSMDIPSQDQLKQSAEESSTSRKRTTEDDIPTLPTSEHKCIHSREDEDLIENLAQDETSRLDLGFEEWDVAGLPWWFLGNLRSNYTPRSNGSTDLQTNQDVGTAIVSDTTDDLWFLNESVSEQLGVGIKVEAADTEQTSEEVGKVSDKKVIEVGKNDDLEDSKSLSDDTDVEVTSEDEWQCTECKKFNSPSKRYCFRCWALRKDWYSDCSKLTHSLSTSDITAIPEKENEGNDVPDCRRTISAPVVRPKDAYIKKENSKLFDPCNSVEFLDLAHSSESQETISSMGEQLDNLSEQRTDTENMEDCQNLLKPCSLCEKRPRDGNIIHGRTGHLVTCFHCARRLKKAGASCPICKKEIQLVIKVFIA
Target sequence (Q00987 whole entry, looked up): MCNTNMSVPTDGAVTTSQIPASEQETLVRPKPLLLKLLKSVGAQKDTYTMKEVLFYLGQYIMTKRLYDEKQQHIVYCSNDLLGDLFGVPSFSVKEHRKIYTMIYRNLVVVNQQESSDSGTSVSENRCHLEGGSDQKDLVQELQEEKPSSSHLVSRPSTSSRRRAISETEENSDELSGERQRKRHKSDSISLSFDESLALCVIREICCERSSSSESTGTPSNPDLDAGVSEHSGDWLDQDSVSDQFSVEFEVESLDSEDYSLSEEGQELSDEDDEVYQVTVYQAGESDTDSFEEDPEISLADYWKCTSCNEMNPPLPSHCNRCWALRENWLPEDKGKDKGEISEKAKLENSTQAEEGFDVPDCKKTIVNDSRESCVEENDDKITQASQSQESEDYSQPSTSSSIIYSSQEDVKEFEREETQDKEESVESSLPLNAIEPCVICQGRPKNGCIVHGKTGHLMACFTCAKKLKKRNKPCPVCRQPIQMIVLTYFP
* = called active by the depositor. Hits are enriched below; roughly 9.4% of the tested compounds scored in any of these assays.

Results for Cc1ccc(-n2cccn2)c(CN2CCCC(C(=O)c3sccc3C)C2)c1 (stereo unspecified) ?
SKKanGAS inh: 1; Beta apoptosis: 8; CSC inhib: -4; T cruzi inh: 37; L major viab: 87*; Mdm2 MdmX PPI: -5

Results for c1ccc(-c2ccc(C(c3ccccc3)n3ccnc3)cc2)cc1 (stereo unspecified) ?
SKKanGAS inh: 21; Beta apoptosis: 4; CSC inhib: 23; T cruzi inh: 33; L major viab: 98*

How did CN(C)CC/C=C1/c2cc(F)ccc2Sc2ccc(Cl)cc21 do in these assays?
SKKanGAS inh: 1; Beta apoptosis: -1; CSC inhib: -3; T cruzi inh: 37; Mdm2 MdmX PPI: 33

How did Cc1[nH]n(-c2ccccc2)c(=O)c1C(c1cccc([N+](=O)[O-])c1)c1c(C)[nH]n(-c2ccccc2)c1=O do in these assays?
SKKanGAS inh: -3; Beta apoptosis: 2; CSC inhib: -1; T cruzi inh: 0; L major viab: 26; Mdm2 MdmX PPI: 12

How did Cc1cc(C)cc(OCC(=O)NNC(=S)NC(=O)C2CC2)c1 do in these assays?
SKKanGAS inh: 87*; Beta apoptosis: 8; CSC inhib: -5; T cruzi inh: -9; Mdm2 MdmX PPI: 38

How did CN(C)CCCN(Cc1cc2cc3c(cc2[nH]c1=O)OCO3)C(=S)Nc1ccccc1 do in these assays?
SKKanGAS inh: -1; Beta apoptosis: -9; CSC inhib: -6; T cruzi inh: 19; L major viab: -2; Mdm2 MdmX PPI: 6

Results for Cc1ccc(NC(=O)CC(=O)c2ccc([N+](=O)[O-])cc2)cc1S(=O)(=O)Nc1cccc(Cl)c1 ?
SKKanGAS inh: 15; Beta apoptosis: 5; CSC inhib: 33; T cruzi inh: 34; L major viab: 51*; Mdm2 MdmX PPI: 0

What do the screens show for `COc1ccc(CCNC(=O)c2cc(-c3cc(Cl)ccc3O)n[nH]2)cc1OC`?
SKKanGAS inh: 8; Beta apoptosis: 4; T cruzi inh: 9; Mdm2 MdmX PPI: 38

How did C=CCc1cc(Cl)ccc1OCCCNC(C)CC (stereo unspecified) do in these assays?
SKKanGAS inh: -1; Beta apoptosis: 2; CSC inhib: 18; T cruzi inh: 20; L major viab: 100*; Mdm2 MdmX PPI: 11

Results for CN(NC1OC(=O)c2ccccc21)c1ccccc1[N+](=O)[O-] (stereo unspecified) ?
SKKanGAS inh: -5; Beta apoptosis: -3; CSC inhib: 4; T cruzi inh: -18; Mdm2 MdmX PPI: 21

Results for COc1cc(/C=C2\SC(c3ccc(C)cc3)=NC2=O)cc(OC)c1O ?
SKKanGAS inh: 18; Beta apoptosis: -9; CSC inhib: 4; T cruzi inh: 5; L major viab: 57*; Mdm2 MdmX PPI: -6

Results for CC(=O)NC1C(c2nc3ccccc3s2)=C(c2ccccc2)C(=O)N1c1ccc(C)cc1 (stereo unspecified) ?
SKKanGAS inh: 17; Beta apoptosis: 7; T cruzi inh: 32; L major viab: 97*; Mdm2 MdmX PPI: -26

What do the screens show for `CC1=CC=CC2=NC(=O)CC(C)(C(=O)N(CC(=O)NC3CCCC3)c3ccc(F)cc3)N12` (stereo unspecified)?
SKKanGAS inh: -4; Beta apoptosis: -1; T cruzi inh: 7; Mdm2 MdmX PPI: 4

What do the screens show for `CCc1ccc(NC(=O)CS(=O)CC(=O)Nc2ccc(N3CCOCC3)cc2)cc1` (stereo unspecified)?
SKKanGAS inh: 1; CSC inhib: 4; T cruzi inh: -10; Mdm2 MdmX PPI: 10

What do the screens show for `Oc1ccccc1-c1cc(-c2ccc3c(c2)OCCO3)n[nH]1`?
SKKanGAS inh: -19; Beta apoptosis: 14; CSC inhib: 47; T cruzi inh: 0; L major viab: 27; Mdm2 MdmX PPI: -127

Results for C/C(=N\N1C(=O)c2ccccc2NC1c1ccco1)c1ccccc1O (stereo unspecified) ?
SKKanGAS inh: -7; Beta apoptosis: 99*; CSC inhib: -5; T cruzi inh: 61*; L major viab: 90*; Mdm2 MdmX PPI: -13

How did COc1ccc(CS(=O)(=O)c2ncn[nH]2)cc1 do in these assays?
SKKanGAS inh: 3; Beta apoptosis: -3; CSC inhib: 14; T cruzi inh: -9; Mdm2 MdmX PPI: 12

What do the screens show for `O=C(CCN1C(=O)/C(=C\c2cccc(Br)c2)SC1=S)NCCCN1CCOCC1`?
SKKanGAS inh: 10; Beta apoptosis: -8; T cruzi inh: 18; Mdm2 MdmX PPI: 21

Results for Cc1ccc(C)c(OCC(=O)N(C)CC(=O)Nc2ccc(Cl)c(C(F)(F)F)c2)c1 ?
Beta apoptosis: -5; Mdm2 MdmX PPI: 15

Results for N=C1SC(c2ccccc2)C(=O)N1c1ncc(Cc2ccccc2)s1 (stereo unspecified) ?
SKKanGAS inh: 97*; Beta apoptosis: 12; CSC inhib: 65; T cruzi inh: 3; L major viab: 50; Mdm2 MdmX PPI: 14

How did CNc1ccc(Br)cc(C(=O)/C=C/c2ccc(Cl)cc2Cl)c1=O do in these assays?
SKKanGAS inh: 17; Beta apoptosis: -1; CSC inhib: 11; T cruzi inh: -9; L major viab: 99*; Mdm2 MdmX PPI: 10

How did COc1cccc(C(=O)Nc2ccccc2)c1 do in these assays?
SKKanGAS inh: -6; Beta apoptosis: -7; CSC inhib: 1; T cruzi inh: -15; L major viab: -3; Mdm2 MdmX PPI: -16

What do the screens show for `COC(=O)c1ccccc1Sc1ncnc2onc(C)c12`?
SKKanGAS inh: -7; Beta apoptosis: -35; CSC inhib: 0; T cruzi inh: -15; L major viab: 57*; Mdm2 MdmX PPI: 13

What do the screens show for `O=C(O)CSc1ncnc2sc(-c3ccccc3)cc12`?
SKKanGAS inh: 4; Beta apoptosis: -5; CSC inhib: -8; T cruzi inh: 2; L major viab: -1; Mdm2 MdmX PPI: 22

Results for C1=C[C@H]2CC[C@@H]1N(c1ccccc1)O2 ?
Mdm2 MdmX PPI: 10

What do the screens show for `COc1cc(/C=C2\C(=O)N(c3ccc(NC(C)=O)cc3)N=C2c2ccccc2)ccc1O`?
Beta apoptosis: -2; CSC inhib: 9; T cruzi inh: -26; L major viab: 4; Mdm2 MdmX PPI: 14

What do the screens show for `O=C(NCC(c1cccnc1)N1CCN(c2ccc(F)cc2)CC1)c1cccc(Cl)c1` (stereo unspecified)?
SKKanGAS inh: 6; Beta apoptosis: 3; CSC inhib: 3; T cruzi inh: 54; L major viab: 96*; Mdm2 MdmX PPI: 15
